Source: PubChem (Johns Hopkins Ion Channel Center)
KCNQ1 pot: potentiators or activators of KCNQ1 channel, primary screen, cell-based, thallium flux, high-throughput; Potassium voltage-gated channel subfamily KQT member 1 (Homo sapiens), P51787; CHO-K1 KCNQ1, thallium flux FluxOR fluorescence; active compounds read high; B-score at 10 µM; hit rate 0.35% among 310,000; AID 2648, 2010;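 active = fluorescence ratio B-score, a plate-corrected score, at least three library SD, with initial intensity B-score within 5 SD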
Target sequence (P51787 whole entry, looked up): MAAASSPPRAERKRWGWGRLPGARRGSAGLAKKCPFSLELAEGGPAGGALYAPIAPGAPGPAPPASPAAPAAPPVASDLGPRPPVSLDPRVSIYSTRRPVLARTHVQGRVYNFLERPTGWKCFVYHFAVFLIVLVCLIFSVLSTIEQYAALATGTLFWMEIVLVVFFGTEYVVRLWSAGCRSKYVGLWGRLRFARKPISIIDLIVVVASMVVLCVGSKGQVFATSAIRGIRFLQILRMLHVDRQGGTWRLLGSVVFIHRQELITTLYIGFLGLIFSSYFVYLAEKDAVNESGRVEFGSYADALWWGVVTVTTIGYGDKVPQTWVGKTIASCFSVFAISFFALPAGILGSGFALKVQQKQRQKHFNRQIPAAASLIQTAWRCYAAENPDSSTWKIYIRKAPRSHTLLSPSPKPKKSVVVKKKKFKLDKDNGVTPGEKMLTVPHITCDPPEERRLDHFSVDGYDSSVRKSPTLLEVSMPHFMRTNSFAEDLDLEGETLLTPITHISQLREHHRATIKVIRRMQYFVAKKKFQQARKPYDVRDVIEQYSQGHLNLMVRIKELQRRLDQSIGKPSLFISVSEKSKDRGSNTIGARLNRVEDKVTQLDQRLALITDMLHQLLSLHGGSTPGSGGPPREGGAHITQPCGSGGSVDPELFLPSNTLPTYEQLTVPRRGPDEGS
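Schedule – 37 °C overnight plating, 90-min dark dye load, 20-min compound pretreatment · System – stable KCNQ1 CHO-K1 line · Probe or stimulus – thallium- and potassium-containing depolarizing buffer · Measured by – kinetic FluxOR fluorescence, 10 s baseline plus 110 s post-stimulus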
KCNK9 block: KCNK9 potassium channel inhibitors, primary screen, HEK293 cells, thallium flux | FluxOR thallium flux fluorescence; active compounds read low | Potassium channel subfamily K member 9 (Homo sapiens), Q9NPC2 | hit rate 1.2% among 310,000 | B-score at 10 µM | AID 488922, 2010;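 active = ratio B-score over 3 SD below the library mean, with starting fluorescence within 5 SD of its mean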;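 also: negative B-score means less thallium flux so channel inhibition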
KCNQ1 inh: inhibitors of human KCNQ1 channel, primary screen, cell-based, thallium flux, high-throughput; Potassium voltage-gated channel subfamily KQT member 1 (Homo sapiens), P51787; CHO-K1 KCNQ1, FluxOR thallium flux fluorescence; active compounds read high; B-score at 10 µM; hit rate 1.3% among 310,000;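 active = compounds whose thallium flux B-score, printed positive for inhibition, exceeds three library SD while starting fluorescence stays within three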;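 also: channel opened by potassium depolarization with thallium stimulus after 20 min compound exposure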
hERG rescue: hERG rescue from dofetilide block, primary screen, cell-based, CHO-hERG, FluxOR thallium flux, dofetilide IC70 | AID 1511, 2009 | hit rate 0.51% among 310,000 | Voltage-gated inwardly rectifying potassium channel KCNH2 (Homo sapiens), Q12809 | activation (rescue from dofetilide block), less the hit threshold, % at 10 µM | dofetilide IC70 present;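 active = activation above the mean of controls blocked by dofetilide plus 5 SD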;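 also: thallium influx through hERG after potassium depolarization seen as dye fluorescence rise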
Kir21 inh: inhibitors of mouse Kir2.1 inward-rectifier potassium channel | hit rate 0.85% among 310,000 | AID 1672, 2009 | Inward rectifier potassium channel 2 (Mus musculus), P35561 | B-score at 10 µM | HEK293-Kir2.1, FluxOR thallium flux fluorescence; active compounds read low;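 active = fluorescence ratio B-score at or below minus 3 SD of library scores, with starting-brightness B-score within 2 SD, cut at about -4.2 in these data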;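 also: channel flux triggered by added potassium and thallium sulfate stimulus; B-score of peak minus minimum fluorescence over baseline after thallium stimulus; more negative B-score means stronger Kir2.1 block with less thallium influx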
KCNK3 inh: human KCNK3 channel inhibitors, primary screen, CHO cells, FluxOR thallium flux, B-score | Potassium channel subfamily K member 3 (Homo sapiens), O14649 | FluxOR fluorescence; active compounds read low | B-score at 10 µM | hit rate 0.84% among 340,000 | AID 602410, 2012;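 active = B-score under library mean minus 4 SD, starting fluorescence ratio at most library mean plus 5 SD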;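 also: more negative B-score means stronger inhibition of thallium flux through KCNK3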
KCNK9 block conf: KCNK9 potassium channel inhibitors, confirmation, HEK293 cells, thallium flux, duplicate; shares compounds with KCNK9 block; AID 492992, 2010; FluxOR thallium flux fluorescence; hit rate 43% among 4,900; inhibition, % at 10 µM;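 active = thallium signal inhibited by more than 5 SD of the compound-free buffer control wells, on both duplicate plates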;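 also: 0% = assay buffer control wells without compound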
Kir21 sel: mouse Kir2.1 channel inhibition, confirmation, selectivity assay for KCNK9 modulator project, cell-based, HEK293, thallium flux. shares compounds with KCNK9 block. Kir2.1 cells, FluxOR thallium flux fluorescence. inhibition, % at 10 µM. hit rate 4% among 4,900. AID 492993, 2010;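 active = thallium signal drop more than 5 SD beyond the mean of the no-compound control wells, seen in both duplicate plates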;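 also: signal is fluorescence rise after thallium addition divided by baseline fluorescence; plate controls were assay buffer only for no effect and full block by chlorpromazine control for full effect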
KCNK9 uninduced: thallium flux in non-induced HEK293 cells, confirmation, counter-screen for KCNK9 inhibitor project, cell-based, second counter screen, non-induced KCNK9-HEK293; shares compounds with KCNK9 block; FluxOR thallium flux; inhibition, % at 10 µM; hit rate 40% among 4,900; AID 492997, 2010;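 active = thallium signal drop beyond 5 SD of the untreated control mean, on both duplicate plates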;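 also: plate controls were buffer only IC0 wells for no effect and SID17386958 at its maximal inhibitory level for full effect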
Numbers without * were called inactive; i = inactive; . = no result given. Compounds with a hit are over-represented: about 3.7% of the library has one in this group of screens.

SMILES	KCNQ1 pot	KCNK9 block	KCNQ1 inh	hERG rescue	Kir21 inh	KCNK3 inh	KCNK9 block conf	Kir21 sel	KCNK9 uninduced
COc1ccc(-n2nc([N+](=O)[O-])c(=NCCc3ccc(C)cc3)n2O)cc1	i	i	i	-13	-0.18	i	i	i	i
COc1ccccc1C(=O)Nc1nnc(SCC(=O)NC2CCCC2)s1	i	i	i	-10	0.02	i	.	.	.
c1ccc(C2=NNC(c3ccccn3)=NN2)nc1	i	i	i	-6	-1.1	i	.	.	.
O=C(Nc1cccc(Br)c1)c1ccc2c(c1)SC1=NS(=O)(=O)CCN12	.	.	.	.	.	i	.	.	.
CC(=O)N(CCCCl)C(C#N)c1ccccc1 (stereo not drawn)	i	i	i	-5	-1.6	i	.	.	.
CC(C)(C)n1nnnc1C(c1cccs1)N(Cc1cccnc1)Cc1ccccc1Cl (stereo not drawn)	i	-19*	i	-9	-0.06	i	70%*	i	54%*
CN(C)CCCN1C(=O)c2cccc3c(Br)ccc(c23)C1=O	i	i	i	-24	-2.6	i	.	.	.
CCCSc1nnc(NC(=O)c2sc3nc(-c4cccs4)ccc3c2N)s1	i	i	i	-22	-2.4	i	.	.	.
COc1ccc(C(=O)Cc2nnc(C)s2)cc1	i	i	i	-5	0.01	i	.	.	.
S=C(NC1CCCCC1)N1CCOCCOCCN(C(=S)NC2CCCCC2)CCOCCOCC1	i	-12*	i	-2	2.2	i	50%*	i	33%*
O=C(CCc1nnc2ccc(NCc3ccco3)nn12)Nc1ccc(F)cc1F	i	i	i	-8	0.45	i	.	.	.
C/C(=N\Nc1nc(N2CCOCC2)nc(N2CCOCC2)n1)c1cccs1	i	i	i	-8	-0.41	i	.	.	.
CSCCC(NS(=O)(=O)c1ccccc1F)C(=O)Nc1cccc(C)n1 (stereo not drawn)	i	i	i	-15	-2.5	i	.	.	.
CC1(C)Cc2c(C#N)c(N3CCCC3)nc(-c3ccco3)c2CO1	i	i	i	-26	0.39	i	i	i	i
COc1ccc(OC)c(Nc2nc(-c3sc(NC(=O)CC(C)C)nc3C)cs2)c1	i	-16*	i	-8	0.64	i	40%*	i	32%*
O=C(Nc1ccnn1C1CCN(Cc2ccc(CO)o2)CC1)c1ccccc1	i	i	i	-12	-0.41	i	.	.	.
COc1cc2c(cc1OC)-c1nc3ccccc3c(=O)n1C(C)(C)C2	i	i	i	-13	-1.3	i	.	.	.
O=C(Cc1ccc(Cl)cc1)NCC(=O)N1CCCCCC1	i	i	i	-6	-2.1	i	.	.	.
CCN(CC)c1ccc2nc3c4ccccc4c(=O)cc-3oc2c1	i	i	i	-2	-0.63	.	.	.	.
Cc1cccc(C(=O)NN2C(=O)C3C(c4ccccc4)C=CC(c4ccccc4)C3C2=O)c1 (stereo not drawn)	i	-13*	i	1	0.29	i	41%*	i	i
Cc1cccc(C)c1NC(=O)CNC(=O)c1ccc2c(c1)NC(=O)CS2	.	.	.	.	.	i	.	.	.
CCOc1cc(C2Nc3ccccc3C(=O)N2c2ccccc2)c(Br)cc1OCC(=O)O (stereo not drawn)	i	i	i	-7	0.61	i	.	.	.
Cc1ccc(SCc2c(-c3ccccc3)nn(C)c2Cl)cc1	i	-8.5*	6*	-5	-1.4	i	42%*	34%*	47%*
O=C(Nc1ccc(C(F)(F)F)cc1Cl)c1ccc(Cn2cc(Br)cn2)o1	i	-12*	i	-2	0.07	i	37%*	i	46%*
Cc1ccc(C)c(-c2csc(NC(=O)C3=COCCO3)n2)c1	i	-8.3*	i	-23	0.04	i	i	i	38%*
SMILES	KCNQ1 pot	KCNK9 block	KCNQ1 inh	hERG rescue	Kir21 inh	KCNK3 inh	KCNK9 block conf	Kir21 sel	KCNK9 uninduced
C=CCN(C(=O)c1csnn1)C(C(=O)NCc1ccc(F)cc1)c1ccccc1 (stereo not drawn)	i	i	i	-3	-0.19	i	.	.	.
Cc1ccccc1C(=O)Nc1ccnn1C1CCN(Cc2ccc(CO)o2)CC1	i	i	i	-7	0.11	i	.	.	.
O=[n+]1c2c(n([O-])c3cc(F)c(N4CCCC4)cc31)CCC2	i	i	i	-28	-7.4	i	.	.	.
Cn1c(SCC(=O)Nc2cc(Cl)cc(Cl)c2)nnc1-c1ccc2nonc2c1	i	i	i	-9	0.6	i	.	.	.
O=C(CCc1ccccc1)N[C@@H]1c2ccccc2CC[C@H]1OCc1ccccc1	.	.	.	.	.	i	.	.	.
Cc1cc2ccccn2c1C(=O)c1ccccc1F	i	-12*	i	-7	-0.37	i	i	i	i
Cc1cccc(NC(=O)C2C(c3ccccc3)C2(Cl)Cl)c1 (stereo not drawn)	i	i	i	-11	0.57	i	i	i	i
Cc1ccc(C(=O)Nc2cccc([N+](=O)[O-])c2)cc1S(=O)(=O)Nc1ccc(NC(=O)c2ccccc2)cc1	i	i	i	-8	0.51	i	.	.	.
Cc1ccc(N2C(=O)c3cccc4c([N+](=O)[O-])ccc(c34)C2=O)c2cccnc12	i	i	i	-7	0.66	i	.	.	.
COc1ccc(-c2n(CC(=O)OC3CC(C)CCC3C(C)C)c3ccccc3[n+]2C)cc1 (stereo not drawn)	i	-17*	11*	-31	-13*	i	73%*	80%*	i
Cc1ccsc1C(=O)N1CCN(c2ccccn2)CC1	i	-8.1*	i	-6	0.41	i	i	i	i
